Assays:
CYP3A4 = CYP3A4 (Homo sapiens, UniProt P08684); assay: Inhibition of human microsomal CYP3A4 expressed in baculovirus infected BTI-TN-5B1-4 cells at 10 uM incubated for 30 mins by luciferase assay relative to control; format: ADME
Summary of the method: (§1)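 CYP1A2, 2C9, 2C19, 2D6 and 3A4 in microsomes from baculovirus-infected insect cells, each with a P450-Glo luminogenic substrate. Inhibition read as loss of light; single-point at 10 μM, triplicate.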

hERG (KCNH2) = hERG (KCNH2) (Homo sapiens, UniProt Q12809); assay: Inhibition of human ERG at 10 uM incubated for 2 hrs by fluorescence polarisation assay relative to control
hERG (KCNH2), sequence (Q12809 whole entry): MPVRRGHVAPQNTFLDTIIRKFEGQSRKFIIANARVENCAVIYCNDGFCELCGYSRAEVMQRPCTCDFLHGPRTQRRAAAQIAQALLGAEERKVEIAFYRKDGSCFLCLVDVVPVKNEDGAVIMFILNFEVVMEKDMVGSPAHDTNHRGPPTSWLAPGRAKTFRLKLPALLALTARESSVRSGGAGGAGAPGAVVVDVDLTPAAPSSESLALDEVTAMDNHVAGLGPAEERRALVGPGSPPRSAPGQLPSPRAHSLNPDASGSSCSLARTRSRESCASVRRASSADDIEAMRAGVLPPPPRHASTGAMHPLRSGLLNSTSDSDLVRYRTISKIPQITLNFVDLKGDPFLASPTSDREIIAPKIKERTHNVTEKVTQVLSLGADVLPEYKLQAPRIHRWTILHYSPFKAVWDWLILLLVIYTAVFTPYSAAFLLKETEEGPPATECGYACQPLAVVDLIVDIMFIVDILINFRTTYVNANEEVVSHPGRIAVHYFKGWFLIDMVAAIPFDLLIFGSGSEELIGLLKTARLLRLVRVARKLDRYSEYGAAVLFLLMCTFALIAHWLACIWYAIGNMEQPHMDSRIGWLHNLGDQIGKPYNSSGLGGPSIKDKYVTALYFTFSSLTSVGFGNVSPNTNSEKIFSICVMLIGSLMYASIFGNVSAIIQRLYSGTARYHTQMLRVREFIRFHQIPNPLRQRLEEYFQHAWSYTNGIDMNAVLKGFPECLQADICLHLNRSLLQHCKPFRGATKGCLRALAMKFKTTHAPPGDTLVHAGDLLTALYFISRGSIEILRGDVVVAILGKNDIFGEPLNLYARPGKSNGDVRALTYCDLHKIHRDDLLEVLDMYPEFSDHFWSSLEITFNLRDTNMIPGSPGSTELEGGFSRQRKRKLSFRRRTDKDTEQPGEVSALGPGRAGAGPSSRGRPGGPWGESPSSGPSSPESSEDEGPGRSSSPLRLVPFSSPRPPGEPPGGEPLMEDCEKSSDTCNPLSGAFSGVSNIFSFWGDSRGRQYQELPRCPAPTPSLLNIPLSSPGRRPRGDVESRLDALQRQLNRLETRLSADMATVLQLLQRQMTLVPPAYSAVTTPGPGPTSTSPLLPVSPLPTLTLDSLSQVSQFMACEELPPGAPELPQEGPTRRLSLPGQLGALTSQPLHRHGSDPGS

[1] = Cytotoxicity against human A549 cells assessed as growth inhibition at 10 uM after 48 hrs by CellTiter-Glo assay relative to control; values are per cent of control; conditions: A549 cells
Trypanosoma cruzi [2] = assay: Antitrypanosomal activity against Trypanosoma cruzi amastigote form infected in human U2OS cells assessed as parasite growth inhibition at 50 uM after 72 hrs relative to control; format: functional; conditions: read-out: GI
Summary of the method: (§2)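 U2OS monolayers grown for 24 h, then infected with tissue-derived trypomastigotes of T. cruzi Y strain. Compounds were added 24 h after infection at 50 μM (single-point) or in dose-response, with 72 h exposure. Plates were fixed, stained and analysed by high-content imaging; activity was normalized to infected and non-infected controls. Means of at least two experiments; benznidazole as reference.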

[3] = molecular target: T1, Pteridine reductase 1 (Leishmania major) (UniProt Q01782); assay: Inhibition of Leishmania major PTR1 at 50 uM using H2B as substrate in presence of NADPH by photometric analysis relative to control
T1 sequence (whole entry): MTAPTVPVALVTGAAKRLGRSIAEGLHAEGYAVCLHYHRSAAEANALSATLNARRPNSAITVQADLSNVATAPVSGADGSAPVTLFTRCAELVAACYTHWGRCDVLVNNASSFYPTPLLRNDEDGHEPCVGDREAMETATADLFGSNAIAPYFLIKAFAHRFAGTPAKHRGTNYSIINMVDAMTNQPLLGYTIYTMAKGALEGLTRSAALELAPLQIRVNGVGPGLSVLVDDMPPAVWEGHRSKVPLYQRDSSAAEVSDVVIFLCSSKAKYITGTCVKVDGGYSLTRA

Trypanosoma cruzi [4] = assay: Antitrypanosomal activity against Trypanosoma cruzi amastigote form infected in human U2OS cells assessed as parasite growth inhibition after 72 hrs; format: functional, organism-based; summary of the method: as §2
Trypanosoma brucei [5] = assay: Antitrypanosomal activity against Trypanosoma brucei Lister 427 bloodstream form after 72 hrs by SYBR Green assay; format: functional, organism-based; conditions: Lister 427, 72 h
Trypanosoma brucei [6] = assay: Antitrypanosomal activity against Trypanosoma brucei Lister 427 bloodstream form assessed as parasite growth inhibition at 50 uM after 72 hrs by SYBR Green assay relative to control; format: functional; conditions: Lister 427, 72 h, read-out: GI
Trypanosoma brucei [7] = assay: Potentiation of methotrexate-induced antitrypanosomal activity against Trypanosoma brucei Lister 427 bloodstream form assessed as dose reduction index for compound at EC50 after 72 hrs by resazurin dye-based assay; format: functional
Trypanosoma brucei [8] = assay: Antitrypanosomal activity against Trypanosoma brucei Lister 427 bloodstream form after 72 hrs by resazurin dye-based assay; format: functional, organism-based; conditions: Lister 427, 72 h
Trypanosoma brucei [9] = assay: Potentiation of methotrexate-induced antitrypanosomal activity against Trypanosoma brucei Lister 427 bloodstream form assessed as dose reduction index for methotrexate at EC50 after 72 hrs by resazurin dye-based assay; format: functional
[10] = Cytotoxicity against human THP1 cells assessed as viable cells at 100 uM after 72 hrs by MTT assay relative to control; format: cell-based, THP-1; conditions: read-out: Activity
Summary of the method: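 THP-1-derived macrophages exposed to compounds for 72 h, tested at 100 μM or in dose-response; viability read by MTT colorimetric assay.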

[11] = Cytotoxicity against human WI38 cells assessed as growth inhibition at 10 uM after 48 hrs by CellTiter-Glo assay relative to control; values are per cent of control; conditions: WI38 cells
Trypanosoma brucei [12] = assay: Potentiation of methotrexate-induced antitrypanosomal activity against Trypanosoma brucei Lister 427 bloodstream form assessed as combination index at EC50 after 72 hrs by resazurin dye-based assay; format: functional
[13] = molecular target: T2, Pteridine reductase, putative (Trypanosoma brucei) (UniProt Q581W1); assay: Inhibition of Trypanosoma brucei PTR1 at 50 uM using H2B as substrate in presence of NADPH by photometric analysis relative to control
T2 sequence (whole entry): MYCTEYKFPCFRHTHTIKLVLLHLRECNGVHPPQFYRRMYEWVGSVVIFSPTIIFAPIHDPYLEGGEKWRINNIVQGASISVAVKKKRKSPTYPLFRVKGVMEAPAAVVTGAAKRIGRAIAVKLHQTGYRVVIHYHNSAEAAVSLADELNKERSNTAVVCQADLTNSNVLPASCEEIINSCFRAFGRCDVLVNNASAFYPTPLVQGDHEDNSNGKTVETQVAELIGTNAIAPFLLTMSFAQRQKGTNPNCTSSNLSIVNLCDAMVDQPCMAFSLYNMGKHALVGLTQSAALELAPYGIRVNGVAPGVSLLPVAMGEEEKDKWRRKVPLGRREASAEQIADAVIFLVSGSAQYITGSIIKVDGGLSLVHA

[14] = Cytotoxicity against human 786-O cells assessed as inhibition of mitochondrial viability at 10 uM after 6 hrs by CMXRos staining based assay relative to control; format: cell-based, 786-0; conditions: read-out: INH
Summary of the method: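 Mitochondrial toxicity monitored by MitoTracker Red CMXRos uptake and high-content imaging; compound at 10 μM, triplicate.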

[15] = Cytotoxicity against human U2OS cells assessed as viable cells at 50 uM after 72 hrs by MTT assay relative to control; format: cell-based; conditions: read-out: Activity
CYP2D6 = CYP2D6 (Homo sapiens, UniProt P10635); assay: Inhibition of human microsomal CYP2D6 expressed in baculovirus infected BTI-TN-5B1-4 cells at 10 uM incubated for 30 mins by luciferase assay relative to control; format: ADME; summary of the method: as §1
CYP2D6, sequence (P10635 whole entry): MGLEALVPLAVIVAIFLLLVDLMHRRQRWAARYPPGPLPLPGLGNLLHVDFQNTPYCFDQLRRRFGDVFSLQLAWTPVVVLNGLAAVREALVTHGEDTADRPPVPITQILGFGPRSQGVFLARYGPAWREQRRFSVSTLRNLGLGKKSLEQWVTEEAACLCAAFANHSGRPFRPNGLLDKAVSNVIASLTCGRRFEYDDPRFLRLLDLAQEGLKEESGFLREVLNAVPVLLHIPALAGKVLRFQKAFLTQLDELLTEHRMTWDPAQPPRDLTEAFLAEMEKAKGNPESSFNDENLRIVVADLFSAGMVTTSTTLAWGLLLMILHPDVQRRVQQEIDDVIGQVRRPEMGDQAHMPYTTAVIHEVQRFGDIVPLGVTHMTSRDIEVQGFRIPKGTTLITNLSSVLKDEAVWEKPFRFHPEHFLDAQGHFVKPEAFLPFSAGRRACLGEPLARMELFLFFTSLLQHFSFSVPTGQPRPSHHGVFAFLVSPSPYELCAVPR

Trypanosoma brucei [16] = assay: Antitrypanosomal activity against Trypanosoma brucei Lister 427 bloodstream form at 10 uM after 72 hrs by resazurin dye-based assay relative to control; format: functional
[17] = Selectivity index, ratio of CC50 for human A549 cells to EC50 for Trypanosoma brucei Lister 427 bloodstream form; format: toxicity; conditions: read-out: Ratio CC50/EC50
Summary of the method: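 Selectivity index = CC50 in the human host or cytotoxicity cell line divided by parasite EC50.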

CYP2C9 = CYP2C9 (Homo sapiens, UniProt P11712); assay: Inhibition of human microsomal CYP2C9 expressed in baculovirus infected BTI-TN-5B1-4 cells at 10 uM incubated for 30 mins by luciferase assay relative to control; format: ADME; summary of the method: as §1
CYP2C9, sequence (P11712 whole entry): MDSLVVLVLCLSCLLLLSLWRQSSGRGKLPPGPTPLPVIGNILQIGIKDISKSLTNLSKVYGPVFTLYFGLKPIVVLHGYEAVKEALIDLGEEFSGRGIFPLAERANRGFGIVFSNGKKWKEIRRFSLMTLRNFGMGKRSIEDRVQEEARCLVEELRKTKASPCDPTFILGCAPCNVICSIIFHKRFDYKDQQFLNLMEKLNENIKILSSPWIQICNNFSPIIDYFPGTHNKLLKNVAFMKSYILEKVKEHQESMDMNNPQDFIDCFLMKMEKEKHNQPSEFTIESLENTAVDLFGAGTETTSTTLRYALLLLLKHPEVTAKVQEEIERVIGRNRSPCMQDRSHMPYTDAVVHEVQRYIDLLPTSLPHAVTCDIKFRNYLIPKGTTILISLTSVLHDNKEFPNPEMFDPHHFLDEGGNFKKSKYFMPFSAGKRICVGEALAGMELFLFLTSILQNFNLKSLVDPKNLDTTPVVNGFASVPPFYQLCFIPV

Aurora kinase B = Aurora kinase B (Homo sapiens, UniProt Q96GD4); assay: Inhibition of recombinant full-length human aurora B kinase expressed in baculovirus system at 10 uM using MBP as substrate incubated for 45 mins by ADP-glo kinase assay; conditions: probe MBP
Aurora kinase B, sequence (Q96GD4 whole entry): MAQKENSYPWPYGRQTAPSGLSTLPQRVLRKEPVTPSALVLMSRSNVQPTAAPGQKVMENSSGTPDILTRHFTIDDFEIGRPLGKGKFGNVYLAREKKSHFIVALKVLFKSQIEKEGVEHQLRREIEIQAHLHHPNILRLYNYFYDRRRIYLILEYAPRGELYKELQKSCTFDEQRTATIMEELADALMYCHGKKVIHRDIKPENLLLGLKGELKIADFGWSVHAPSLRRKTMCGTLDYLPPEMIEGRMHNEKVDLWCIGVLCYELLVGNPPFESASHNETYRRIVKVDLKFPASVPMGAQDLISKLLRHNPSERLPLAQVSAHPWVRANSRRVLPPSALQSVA
Summary of the method: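 Aurora B activity measured as ADP formation via coupled luciferase ADP-Glo luminescence; single-point at 10 μM, triplicate.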

CYP2C19 = CYP2C19 (Homo sapiens, UniProt P33261); assay: Inhibition of human microsomal CYP2C19 expressed in baculovirus infected BTI-TN-5B1-4 cells at 10 uM incubated for 30 mins by luciferase assay relative to control; format: ADME; summary of the method: as §1
CYP2C19, sequence (P33261 whole entry): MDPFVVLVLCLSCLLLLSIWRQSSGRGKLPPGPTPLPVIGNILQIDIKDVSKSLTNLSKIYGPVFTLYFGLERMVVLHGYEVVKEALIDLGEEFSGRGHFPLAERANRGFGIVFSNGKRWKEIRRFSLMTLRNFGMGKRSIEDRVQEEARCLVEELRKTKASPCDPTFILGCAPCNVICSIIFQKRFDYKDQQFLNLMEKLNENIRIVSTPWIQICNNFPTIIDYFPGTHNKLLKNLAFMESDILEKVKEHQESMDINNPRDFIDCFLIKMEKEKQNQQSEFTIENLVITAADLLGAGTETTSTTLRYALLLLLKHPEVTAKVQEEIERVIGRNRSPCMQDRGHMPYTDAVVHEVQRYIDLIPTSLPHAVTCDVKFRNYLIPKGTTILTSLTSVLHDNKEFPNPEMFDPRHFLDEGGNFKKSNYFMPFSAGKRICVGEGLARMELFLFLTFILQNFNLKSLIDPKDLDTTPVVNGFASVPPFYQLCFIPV

CYP3A4, sequence (P08684 whole entry): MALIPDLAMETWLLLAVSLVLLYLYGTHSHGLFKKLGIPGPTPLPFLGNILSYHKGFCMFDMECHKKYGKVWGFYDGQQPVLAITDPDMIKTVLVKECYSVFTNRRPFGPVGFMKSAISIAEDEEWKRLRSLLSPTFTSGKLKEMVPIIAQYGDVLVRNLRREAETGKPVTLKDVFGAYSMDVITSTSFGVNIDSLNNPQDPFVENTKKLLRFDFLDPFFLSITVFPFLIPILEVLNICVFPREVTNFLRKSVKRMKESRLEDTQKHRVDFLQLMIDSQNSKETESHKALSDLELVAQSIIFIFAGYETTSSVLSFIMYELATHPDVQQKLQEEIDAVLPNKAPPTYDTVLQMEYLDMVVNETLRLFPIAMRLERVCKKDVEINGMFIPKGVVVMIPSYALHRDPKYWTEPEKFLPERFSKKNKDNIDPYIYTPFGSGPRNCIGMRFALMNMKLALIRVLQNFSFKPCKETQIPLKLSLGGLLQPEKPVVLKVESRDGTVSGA

inhibition at 0.5 h, 10 µM (CYP3A4) [%] | inhibition [3] [%] | EC50 (Trypanosoma cruzi [4]) [µM] | EC50 (Trypanosoma brucei [5]) [µM] | EC50 (Trypanosoma brucei [8]) [µM] | inhibition [13] [%] | inhibition at 0.5 h, 10 µM (CYP2D6) [%] | Structure (SMILES) | inhibition at 2 h, 10 µM (hERG (KCNH2)) [%] | cell growth (% of control) at 48 h, 10 µM [1] [%] | inhibition of growth at 50 µM (Trypanosoma cruzi [2]) [%] | inhibition of growth at 50 µM (Trypanosoma brucei [6]) [%] | Activity_index (Trypanosoma brucei [7]) | Activity (Trypanosoma brucei [9]) | viability at 72 h, 100 µM [10] [%] | cell growth (% of control) at 48 h, 10 µM [11] [%] | CI (Trypanosoma brucei [12]) | cytotoxicity at 6 h, 10 µM [14] [%] | viability at 72 h, 50 µM [15] [%] | Activity (Trypanosoma brucei [16]) [%] | selectivity ratio [17] | further results
10.6 | 0.59 | 1.31 | 2.31 | 0.44 | 0.36 | 39.3 | NC(=S)N/N=C/c1ccc(OCc2ccc(Cl)c(Cl)c2)cc1 | 2.4 | 72.5 | 80.5 | 100 | 3.84 | 6.56 | 38.8 | 89.4 | 0.41 | 23.4 | 65.5 | 99.83 | 8 | inhibition at 0.5 h, 10 µM (CYP2C9): 18.9%; inhibition at 0.75 h, 10 µM (Aurora kinase B): -6.24%; inhibition at 0.5 h, 10 µM (CYP2C19): 10.4%
-2.53 | 4.76 | 29.5 | 7.45 | 4.72 | 3.09 | 29.2 | COc1ccc(-c2cccc(/C=N/NC(N)=S)c2)cc1OC | 22.4 | 90.5 | 82.4 | 93.9 | 7.94 | 6.36 | 40.9 | 106 | 0.28 | -13.1 | 26.7 | 98.83 | 7 | inhibition at 0.5 h, 10 µM (CYP2C9): 56.8%; inhibition at 0.75 h, 10 µM (Aurora kinase B): -2.55%; inhibition at 0.5 h, 10 µM (CYP2C19): 22.2%
